Active and inactive are the calls of the source. No cut-off for these calls is given here.
Key:
HepG2 [1] = assay: Cell cycle arrest in human HepG2 cells assessed as accumulation at S phase at 0.5 uM after 24 hrs by flow cytometry (reference value: 23.97%); format: functional
HepG2 [2] = assay: Cell cycle arrest in human HepG2 cells assessed as accumulation at G2/M phase at 0.2 uM after 24 hrs by flow cytometry (reference value: 11.29%); format: functional
HepG2 [3] = assay: Cell cycle arrest in human HepG2 cells assessed as accumulation at G2/M phase at 0.5 uM after 24 hrs by flow cytometry (reference value: 11.29%); format: functional
HepG2 [4] = assay: Induction of apoptosis in human HepG2 cells assessed as viable cells at 0.5 uM after 24 hrs by annexin V/propidium iodide staining-based flow cytometry (reference value: 89.8%); format: functional; settings: HepG2, 24 h, read-out: Activity
HepG2 [5] = assay: Induction of apoptosis in human HepG2 cells assessed as early apoptotic cells at 0.2 uM after 48 hrs by annexin V/propidium iodide staining-based flow cytometry (reference value: 0.87%); format: functional
HepG2 [6] = assay: Induction of apoptosis in human HepG2 cells assessed as early apoptotic cells at 1 uM after 48 hrs by annexin V/propidium iodide staining-based flow cytometry (reference value: 0.87%); format: functional
HepG2 [7] = assay: Induction of apoptosis in human HepG2 cells assessed as necrotic cells at 1 uM after 48 hrs by annexin V/propidium iodide staining-based flow cytometry (reference value: 1.59%); format: functional
HUVEC [8] = assay: Antiproliferative activity against HUVEC after 48 hrs by MTT assay; format: cell-based; settings: Homo sapiens
Outline: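 HUVECs isolated from umbilical cord veins and grown in EBM-2 with growth factors at 37 °C, 5% CO2. Log-phase cells at 40,000-50,000 cells/mL exposed to a compound dilution series for 48 h. MTT added for 3 h, formazan dissolved in DMSO, absorbance read at 570 nm. IC50 taken from percent growth versus untreated control.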

HUVEC [9] = assay: Antivascular activity against HUVEC assessed as inhibition of tube formation at 125 to 500 nM after 8 hrs by Matrigel assay; format: functional, cell-based; settings: Homo sapiens
Outline: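 Wells of prechilled plates coated with Matrigel and solidified 45 min at 37 °C. HUVECs (1 × 10^4) in EBM-2 containing compound (125-500 nM) seeded onto the gel and incubated 8 h at 37 °C. Capillary networks photographed at 100×; tubule numbers and line lengths counted manually.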

Mus musculus [10] = assay: Toxicity in Balb/c athymic nude mouse xenografted with human HCT116 cells assessed as loss in body weight at 20 to 50 mg/kg, ip administered daily; format: organism-based, HCT-116; settings: in vivo
Outline: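 Female Balb/C athymic nude mice, 5-6 weeks old, implanted s.c. in the right flank with cells in HBSS. Once tumours reached about 100 mm3, mice were randomized (6 per group) to vehicle, 5-FU 10 mg/kg, or test agent 20 or 50 mg/kg i.p. daily. Body weight was recorded every two days.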

Mus musculus [11] = assay: Toxicity in Balb/c athymic nude mouse xenografted with human SKOV3 cells assessed as loss in body weight at 20 to 50 mg/kg, ip administered daily; format: organism-based, SK-OV-3; settings: in vivo
Outline: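 Female Balb/C athymic nude mice, 5-6 weeks old, carrying s.c. right-flank SK-OV-3 xenografts started from cells in HBSS. At about 100 mm3, groups of 6 received vehicle, 5-FU 10 mg/kg, or test agent i.p. daily. Body weight was measured every two days.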

Mus musculus [12] = assay: Toxicity in Balb/c athymic nude mouse xenografted with human SKOV3 cells assessed as change in feeding and animal behavior at 20 to 50 mg/kg, ip administered daily; format: organism-based, SK-OV-3; settings: in vivo
[13] = Inhibition of pig microtubule polymerization after 30 mins by turbidimetric assay; parameters: species or system Sus scrofa
Outline: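 Porcine-brain MAP-rich tubulin at 3 mg/mL preincubated 30 min at 4 °C in 0.1 M PIPES pH 6.9, 2 mM MgCl2, 0.5 mM EGTA. Compounds added 2 min before the run, then 1 mM GTP. Turbidity followed kinetically at 340 nm at 37 °C; assembly IC50 derived by Hamel's method.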

A549 = assay: Antiproliferative activity against human taxol-resistant A549 cells after 48 hrs by MTT assay; format: functional, cell-based; settings: A549, 48 h
Outline: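 MCF-7/ADR (doxorubicin-resistant) and A549/T (taxol-resistant) cells in RPMI-1640 with 10% FBS and penicillin/streptomycin. Log-phase cells at 40,000-50,000 cells/mL exposed to graded concentrations for 48 h. MTT 3 h, DMSO solubilization, absorbance 570 nm. IC50 from percent growth versus untreated control; mean ± SEM of ≥3 independent experiments.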

NCI-H1975 = assay: Resistance ratio, ratio of IC50 for human gefitinib-resistant NCI-H1975 cells to IC50 for human HCC827 cells; format: functional
HCT-116 [14] = assay: Cell cycle arrest in human HCT116 cells assessed as accumulation at G1 phase at 0.2 uM after 24 hrs by flow cytometry (reference value: 53.98%); format: functional
HCT-116 [15] = assay: Cell cycle arrest in human HCT116 cells assessed as accumulation at G1 phase at 1 uM after 24 hrs by flow cytometry (reference value: 53.98%); format: functional
HCT-116 [16] = assay: Cell cycle arrest in human HCT116 cells assessed as accumulation at S phase at 0.2 uM after 24 hrs by flow cytometry (reference value: 25.66%); format: functional
HCT-116 [17] = assay: Cell cycle arrest in human HCT116 cells assessed as accumulation at G2/M phase at 0.5 uM after 24 hrs by flow cytometry (reference value: 20.36%); format: functional
HCT-116 [18] = assay: Induction of apoptosis in human HCT116 cells assessed as viable cells at 0.2 uM after 24 hrs by annexin V/propidium iodide staining-based flow cytometry (reference value: 92%); format: functional; settings: HCT-116, 24 h, read-out: Activity
HCT-116 [19] = assay: Induction of apoptosis in human HCT116 cells assessed as late apoptotic cells at 0.2 uM after 48 hrs by annexin V/propidium iodide staining-based flow cytometry (reference value: 1.71%); format: functional
Outline: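 HCT116 cells treated with compound or DMSO for 24 or 48 h, trypsinized, washed twice in PBS and dual-stained with annexin-V and PI. Analysed by flow cytometry: early apoptotic cells scored as annexin-V+/PI−, late apoptotic cells as annexin-V+/PI+.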

HCT-116 [20] = assay: Induction of apoptosis in human HCT116 cells assessed as viable cells at 0.2 uM after 48 hrs by annexin V/propidium iodide staining-based flow cytometry (reference value: 92%); format: functional; settings: HCT-116, 48 h, read-out: Activity
HCT-116 [21] = assay: Induction of apoptosis in human HCT116 cells assessed as late apoptotic cells at 0.5 uM after 48 hrs by annexin V/propidium iodide staining-based flow cytometry (reference value: 1.71%); format: functional
HepG2 [22] = assay: Cell cycle arrest in human HepG2 cells assessed as accumulation at G1 phase at 0.2 uM after 24 hrs by flow cytometry (reference value: 62.74%); format: functional

Q: With `CCOc1ccc(-c2nc(N)sc2-c2cc(OC)c(OC)c(OC)c2)cc1` as the compound, how does the Activity (HepG2 [1]) read?
A: 7.29%

Q: And the Activity (HepG2 [2])?
A: 19.56%

Q: What about the Activity (HepG2 [3]) of the same compound?
A: 62.63%

Q: And the viability at 0.5 µM (HepG2 [4])?
A: 80.7%

Q: And the Activity (HepG2 [5])?
A: 66.6%

Q: And the Activity (HepG2 [6])?
A: 74%

Q: And the Activity (HepG2 [7])?
A: 0.4%

Q: What about the IC50 (HUVEC [8]) of the same compound?
A: 40.2 nM

Q: What about the Activity (HUVEC [9]) of the same compound?
A: Active

Q: What about the Activity (Mus musculus [10]) of the same compound?
A: Toxic

Q: What about the Activity (Mus musculus [11]) of the same compound?
A: Toxic

Q: And the Activity (Mus musculus [12])?
A: Non-toxic

Q: And the IC50 [13]?
A: 2740 nM

Q: And the IC50 (A549)?
A: 43 nM

Q: And the “Ratio IC50” value (NCI-H1975)?
A: 2.24

Q: What about the Activity (HCT-116 [14]) of the same compound?
A: 29.2%

Q: What about the Activity (HCT-116 [15]) of the same compound?
A: 13.06%

Q: What about the Activity (HCT-116 [16]) of the same compound?
A: 22%

Q: And the Activity (HCT-116 [17])?
A: 68.04%

Q: What about the viability at 0.2 µM (HCT-116 [18]) of the same compound?
A: 80.4%

Q: What about the Activity (HCT-116 [19]) of the same compound?
A: 23.4%

Q: And the viability at 0.2 µM (HCT-116 [20])?
A: 31.1%

Q: And the Activity (HCT-116 [21])?
A: 26.2%

Q: And the Activity (HepG2 [22])?
A: 50.57%

From ChEMBL document CHEMBL3596186, “Synthesis and biological evaluation of diarylthiazole derivatives as antimitotic and antivascular agents with potent antitumor activity” (Bioorg Med Chem, 2015)
